Measurements as given in ChEMBL document CHEMBL4052817 (J Med Chem, 2017).

What was measured:
[1] = target: Indoleamine 2,3-dioxygenase 1 (Homo sapiens, UniProt P14902); assay: Inhibition of human recombinant IDO-1 using L-Trp as substrate after 15 mins by PDMAB-based assay
[2] = system: Cynomolgus monkey; assay: Drug metabolism in cynomolgus monkey assessed as (S)-3-(5-fluoro-1H-indol-3-yl)pyrrolidine-2,5-dione formation at 10 mg/kg, po; type: ADME, organism-based, Macaca fascicularis; conditions: in vivo
In short: (§1)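 (R)-enantiomer or racemate dosed orally at 10 mg/kg to monkeys. Total plasma concentrations of each enantiomer were followed over time.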

[3] = Metabolic stability in dog plasma assessed as parent compound remaining after 48 hrs; type: ADME, cell-free, Canis lupus familiaris; conditions: read-out: Stability
In short: (§2)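 Active enantiomer incubated 48 h in mouse, dog or rat plasma, or in dog plasma that had been acidified; remaining enantiomer and formed antipode measured by chiral LC/MS-MS.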

[4] = Chemical stability in phosphate buffer saline at pH 7.4 assessed as parent compound remaining after 48 hrs; type: physicochemical; conditions: phosphate buffered saline, read-out: Stability
In short: (§3)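 (R)-enantiomer incubated for 48 h in phosphate-buffered saline (pH 7.4) or in mouse, rat, dog or acidified dog plasma. The (R)-enantiomer remaining and (S)-enantiomer formed were quantified (%) by chiral LC/MS-MS.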

[5] = Drug metabolism in human hepatocytes in absence of CYP inhibitor ABT; type: ADME, cell-based, Hepatocyte; conditions: read-out: Drug metabolism
[6] = Metabolic stability in dog acidified plasma assessed as parent compound remaining after 48 hrs; type: ADME, cell-free, Canis lupus familiaris; conditions: read-out: Stability; in short: as §2
[7] = AUC (infinity) in dog at 1 mg/kg, iv; type: ADME, organism-based, Canis lupus familiaris; parameters: dose 1 mg/kg, route intravenous, time infinity; conditions: in vivo
[8] = Metabolic stability in mouse plasma assessed as parent compound remaining after 48 hrs; type: ADME, cell-free; conditions: read-out: Stability; in short: as §2
[9] = system: Rattus norvegicus; assay: AUC (infinity) in rat assessed as (S)-3-(5-fluoro-1H-indol-3-yl)pyrrolidine-2,5-dione at 1 mg/kg, iv; type: ADME, organism-based; parameters: dose 1 mg/kg, time infinity, route intravenous; conditions: in vivo
In short: (§4)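 Pure active (R)-enantiomer given IV at 1 mg/kg to rat, dog and monkey. Exposure (AUCinf) of the (R)- and (S)-enantiomers measured; their AUC ratio reported as an index of in vivo interconversion.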

[10] = Inhibition of dog IDO-1 using tryptophan as substrate after 22 mins by LC-MS/MS method
[11] = target: Indoleamine 2,3-dioxygenase 1 (Mus musculus, UniProt P28776); assay: Inhibition of mouse IDO-1 using tryptophan as substrate after 22 mins by LC-MS/MS method
[12] = AUC (infinity) in cynomolgus monkey at 1 mg/kg, iv; type: ADME, organism-based, Macaca fascicularis; parameters: dose 1 mg/kg, route intravenous, time infinity; conditions: in vivo
[13] = system: Canis familiaris; assay: AUC (infinity) in dog assessed as (S)-3-(5-fluoro-1H-indol-3-yl)pyrrolidine-2,5-dione at 1 mg/kg, iv; type: ADME, organism-based, Canis lupus familiaris; parameters: dose 1 mg/kg, route intravenous, time infinity; conditions: in vivo; in short: as §4
[14] = system: Cynomolgus monkey; assay: AUC (infinity) in cynomolgus monkey assessed as (S)-3-(5-fluoro-1H-indol-3-yl)pyrrolidine-2,5-dione at 1 mg/kg, iv; type: ADME, organism-based, Macaca fascicularis; parameters: dose 1 mg/kg, route intravenous, time infinity; conditions: in vivo; in short: as §4
[15] = Fraction unbound in human plasma after 48 hrs; type: ADME, cell-free
[16] = AUC (infinity) in rat at 1 mg/kg, iv; type: ADME, organism-based; parameters: dose 1 mg/kg, time infinity, route intravenous; conditions: in vivo
[17] = Drug metabolism in human hepatocytes in presence of CYP inhibitor ABT; type: ADME, cell-based, Hepatocyte; conditions: with ABT (CYP inhibitor), read-out: Drug metabolism
[18] = Metabolic stability in rat plasma assessed as parent compound remaining after 48 hrs; type: ADME, cell-free; conditions: read-out: Stability; in short: as §2
[19] = Drug level in phosphate buffer saline at pH 7.4 treated with (R)-3-(5-fluoro-1H-indol-3-yl)pyrrolidine-2,5-dione after 48 hrs; in short: as §3
[20] = system: Plasma; assay: Drug level in rat plasma treated with (R)-3-(5-fluoro-1H-indol-3-yl)pyrrolidine-2,5-dione after 48 hrs; type: ADME, cell-free; in short: as §3
[21] = system: Cynomolgus monkey; assay: Drug level in cynomolgus monkey treated with (R)-3-(5-fluoro-1H-indol-3-yl)pyrrolidine-2,5-dione at 10 mg/kg, po; type: ADME, organism-based, Macaca fascicularis; conditions: in vivo; in short: as §1
[22] = system: Plasma; assay: Drug level in dog plasma treated with (R)-3-(5-fluoro-1H-indol-3-yl)pyrrolidine-2,5-dione after 48 hrs; type: ADME, cell-free, Canis lupus familiaris; in short: as §3
[23] = system: Plasma; assay: Drug level in dog acidified plasma treated with (R)-3-(5-fluoro-1H-indol-3-yl)pyrrolidine-2,5-dione after 48 hrs; type: ADME, cell-free, Canis lupus familiaris; in short: as §3
[24] = system: Plasma; assay: Drug level in mouse plasma treated with (R)-3-(5-fluoro-1H-indol-3-yl)pyrrolidine-2,5-dione after 48 hrs; type: ADME, cell-free; in short: as §3
[25] = target: Cytochrome P450 2C9 (Homo sapiens, UniProt P11712); assay: Inhibition of CYP2C9 (unknown origin); type: ADME
[26] = Efflux ratio of apparent permeability across human Caco2 cells; type: ADME, cell-based; conditions: Caco-2
[27] = Volume of distribution at steady state in mouse; type: ADME, organism-based; conditions: in vivo, read-out: Vdss
In short: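 Single 1 mg/kg IV dose of the racemate to male CD-1 mice (n=3). The plasma active enantiomer was quantified by chiral LC-MS/MS, and Vss was taken from the plasma concentration–time profile.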

[28] = target: Cytochrome P450 2D6 (Homo sapiens, UniProt P10635); assay: Inhibition of CYP2D6 (unknown origin); type: ADME
[29] = Fraction unbound in human plasma; type: ADME, cell-free
In short: (§5)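 Racemate incubated with plasma from preclinical species and humans. The unbound fraction of the (R)-enantiomer was determined.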

[30] = target: Cytochrome P450 3A4 (Homo sapiens, UniProt P08684); assay: Inhibition of CYP3A4 (unknown origin); type: ADME
[31] = Apparent permeability across human Caco2 cells; type: ADME, cell-based; conditions: Caco-2
[32] = target: T1, Cytochrome P450 1A2 (Homo sapiens, UniProt P05177); assay: Inhibition of CYP1A2 (unknown origin); type: ADME
T1 sequence (P05177 whole entry): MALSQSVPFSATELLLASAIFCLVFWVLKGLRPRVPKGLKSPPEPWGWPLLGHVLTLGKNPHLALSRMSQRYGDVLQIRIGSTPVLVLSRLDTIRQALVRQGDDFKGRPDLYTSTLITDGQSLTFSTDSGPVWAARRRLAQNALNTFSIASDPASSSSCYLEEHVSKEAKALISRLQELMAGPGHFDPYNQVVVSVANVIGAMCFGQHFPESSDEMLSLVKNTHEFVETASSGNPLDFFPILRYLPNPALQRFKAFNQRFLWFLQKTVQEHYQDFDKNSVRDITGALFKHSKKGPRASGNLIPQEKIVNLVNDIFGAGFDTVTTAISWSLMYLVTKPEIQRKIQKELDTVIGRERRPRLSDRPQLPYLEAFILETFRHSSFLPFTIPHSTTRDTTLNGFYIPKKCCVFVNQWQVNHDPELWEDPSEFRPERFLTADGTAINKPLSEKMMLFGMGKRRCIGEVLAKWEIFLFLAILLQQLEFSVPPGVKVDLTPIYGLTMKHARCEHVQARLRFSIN

[33] = target: Cytochrome P450 2C19 (Homo sapiens, UniProt P33261); assay: Inhibition of CYP2C19 (unknown origin); type: ADME
[34] = Fraction unbound in mouse plasma; type: ADME, cell-free; in short: as §5
[35] = Intrinsic clearance in human microsomes; type: ADME, Microsome
[36] = Half life in mouse; type: ADME, organism-based; conditions: in vivo
[37] = Intrinsic clearance in mouse microsomes; type: ADME, Microsome
[38] = Oral bioavailability in mouse at 5 mg/kg; type: ADME, organism-based; conditions: in vivo
[39] = Oral bioavailability in mouse at 30 mg/kg; type: ADME, organism-based; conditions: in vivo
[40] = Clearance in mouse; type: ADME, organism-based; conditions: in vivo

Chain of Indoleamine 2,3-dioxygenase 1 (Homo sapiens, UniProt P14902) (P14902 whole entry): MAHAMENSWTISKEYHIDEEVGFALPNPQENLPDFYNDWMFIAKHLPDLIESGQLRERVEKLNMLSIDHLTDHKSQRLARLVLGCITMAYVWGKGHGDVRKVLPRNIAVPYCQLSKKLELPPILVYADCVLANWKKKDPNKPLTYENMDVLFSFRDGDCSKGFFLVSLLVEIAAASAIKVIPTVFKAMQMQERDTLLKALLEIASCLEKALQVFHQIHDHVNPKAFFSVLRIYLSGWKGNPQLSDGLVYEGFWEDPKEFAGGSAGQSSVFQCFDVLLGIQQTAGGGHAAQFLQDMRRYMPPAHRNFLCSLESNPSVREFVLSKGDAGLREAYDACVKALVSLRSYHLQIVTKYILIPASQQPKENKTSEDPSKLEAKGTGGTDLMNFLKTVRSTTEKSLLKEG
Chain of Indoleamine 2,3-dioxygenase 1 (Mus musculus, UniProt P28776) (P28776 whole entry): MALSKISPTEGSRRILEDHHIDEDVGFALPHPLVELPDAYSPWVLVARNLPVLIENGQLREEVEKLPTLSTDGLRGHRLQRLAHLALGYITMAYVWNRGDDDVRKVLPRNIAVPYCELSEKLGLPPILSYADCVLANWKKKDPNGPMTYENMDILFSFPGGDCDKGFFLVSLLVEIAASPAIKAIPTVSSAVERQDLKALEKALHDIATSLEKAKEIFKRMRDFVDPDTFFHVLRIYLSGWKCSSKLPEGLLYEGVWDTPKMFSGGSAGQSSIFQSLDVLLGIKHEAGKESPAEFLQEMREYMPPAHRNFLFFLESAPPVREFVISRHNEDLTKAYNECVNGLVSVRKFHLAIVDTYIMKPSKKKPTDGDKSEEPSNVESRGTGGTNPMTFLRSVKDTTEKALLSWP
Chain of Cytochrome P450 2C19 (P33261 whole entry): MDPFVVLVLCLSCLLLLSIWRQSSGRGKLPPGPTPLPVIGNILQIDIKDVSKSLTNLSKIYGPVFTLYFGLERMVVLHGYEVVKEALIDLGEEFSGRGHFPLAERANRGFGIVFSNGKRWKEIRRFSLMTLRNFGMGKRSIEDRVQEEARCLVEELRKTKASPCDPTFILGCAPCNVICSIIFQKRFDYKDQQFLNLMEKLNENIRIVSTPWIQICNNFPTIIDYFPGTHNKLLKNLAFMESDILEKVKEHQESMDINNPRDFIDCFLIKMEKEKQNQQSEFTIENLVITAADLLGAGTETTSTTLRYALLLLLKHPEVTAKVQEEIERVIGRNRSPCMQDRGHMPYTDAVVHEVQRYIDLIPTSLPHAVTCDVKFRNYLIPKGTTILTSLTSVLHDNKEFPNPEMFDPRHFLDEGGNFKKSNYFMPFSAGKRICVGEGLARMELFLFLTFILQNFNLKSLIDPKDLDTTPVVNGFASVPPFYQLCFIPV
Chain of Cytochrome P450 2C9 (P11712 whole entry): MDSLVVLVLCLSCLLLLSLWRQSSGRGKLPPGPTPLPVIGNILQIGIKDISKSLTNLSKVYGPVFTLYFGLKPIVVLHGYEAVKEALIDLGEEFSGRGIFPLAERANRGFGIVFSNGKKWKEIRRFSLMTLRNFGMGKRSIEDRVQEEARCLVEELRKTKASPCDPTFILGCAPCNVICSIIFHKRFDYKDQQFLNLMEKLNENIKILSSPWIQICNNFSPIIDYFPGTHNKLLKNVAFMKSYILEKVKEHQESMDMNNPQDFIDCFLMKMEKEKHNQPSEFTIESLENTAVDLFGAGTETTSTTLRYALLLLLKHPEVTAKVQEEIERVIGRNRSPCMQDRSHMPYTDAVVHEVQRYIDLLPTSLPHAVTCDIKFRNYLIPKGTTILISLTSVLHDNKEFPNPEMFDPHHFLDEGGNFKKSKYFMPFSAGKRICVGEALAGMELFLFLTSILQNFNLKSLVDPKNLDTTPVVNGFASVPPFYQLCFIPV
Chain of Cytochrome P450 3A4 (P08684 whole entry): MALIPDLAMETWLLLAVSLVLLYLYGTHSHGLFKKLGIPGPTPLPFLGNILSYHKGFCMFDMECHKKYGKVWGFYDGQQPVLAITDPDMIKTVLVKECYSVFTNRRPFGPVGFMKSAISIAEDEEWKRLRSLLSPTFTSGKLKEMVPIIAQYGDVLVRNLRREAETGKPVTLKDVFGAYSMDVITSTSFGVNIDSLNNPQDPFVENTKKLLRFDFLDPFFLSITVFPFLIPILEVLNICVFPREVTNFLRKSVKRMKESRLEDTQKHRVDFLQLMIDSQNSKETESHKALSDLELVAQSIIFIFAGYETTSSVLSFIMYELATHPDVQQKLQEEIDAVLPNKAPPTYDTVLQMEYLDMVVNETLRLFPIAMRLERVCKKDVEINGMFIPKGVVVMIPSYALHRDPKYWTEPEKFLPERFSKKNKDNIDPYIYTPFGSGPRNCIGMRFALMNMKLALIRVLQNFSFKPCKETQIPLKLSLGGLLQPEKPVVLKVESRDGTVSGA
Chain of Cytochrome P450 2D6 (P10635 whole entry): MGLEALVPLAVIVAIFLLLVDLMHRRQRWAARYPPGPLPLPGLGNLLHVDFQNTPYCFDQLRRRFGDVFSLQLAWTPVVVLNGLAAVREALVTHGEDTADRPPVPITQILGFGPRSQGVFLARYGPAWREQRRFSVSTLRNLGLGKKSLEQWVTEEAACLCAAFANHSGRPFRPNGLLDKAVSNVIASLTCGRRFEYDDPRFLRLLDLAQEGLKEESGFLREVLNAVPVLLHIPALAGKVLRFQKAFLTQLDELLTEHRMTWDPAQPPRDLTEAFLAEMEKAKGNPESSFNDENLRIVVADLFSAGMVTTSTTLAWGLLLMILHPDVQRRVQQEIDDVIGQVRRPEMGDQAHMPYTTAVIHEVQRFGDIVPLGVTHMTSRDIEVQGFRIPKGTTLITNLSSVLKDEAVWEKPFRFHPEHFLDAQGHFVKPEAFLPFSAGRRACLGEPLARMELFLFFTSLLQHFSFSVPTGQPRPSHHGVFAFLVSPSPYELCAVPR

SMILES: O=C1CC(c2cccc3cc(Cl)ccc23)C(=O)N1 (centres undefined)
- IC50 [1]: > 50 µM

SMILES: O=C1CC(c2cccc3ccc(Cl)cc23)C(=O)N1 (centres undefined)
- IC50 [1]: > 50 µM

SMILES: COc1ccc2c(C3CC(=O)NC3=O)c[nH]c2c1 (centres undefined)
- IC50 [1]: > 50 µM

SMILES: O=C1C[C@@H](c2c[nH]c3ccccc23)C(=O)N1
- IC50 [1]: 83 µM

SMILES: N#Cc1ccc2[nH]cc(C3CC(=O)NC3=O)c2c1 (centres undefined)
- IC50 [1]: 1.2 µM

SMILES: O=C1CC(c2c[nH]c3ccc(C(F)(F)F)cc23)C(=O)N1 (centres undefined)
- IC50 [1]: 9.7 µM

SMILES: O=C1C[C@H](c2c[nH]c3ccc(F)cc23)C(=O)N1
- Drug metabolism [2]: Metabolite_Detected
- remaining at 48 h [3]: 30%
- remaining at 48 h [4]: 89%
- metabolised [5]: 61%
- remaining at 48 h [6]: 93.5%
- AUC(0-inf) [7]: 696 ng·h/mL
- remaining at 48 h [8]: 35%
- AUC [9]: 153 ng·h/mL
- IC50 [10]: 0.2 µM
- IC50 [11]: 7.3 µM
- AUC(0-inf) [12]: 6810 ng·h/mL
- AUC [13]: 124 ng·h/mL
- AUC [14]: 3516 ng·h/mL
- fraction unbound at 48 h [15]: 0.449
- AUC(0-inf) [16]: 2270 ng·h/mL
- metabolised [17]: 39%
- remaining at 48 h [18]: 27%

SMILES: O=C1C[C@H](c2c[nH]c3cc(Cl)c(F)cc23)C(=O)N1
- IC50 [1]: 0.58 µM

SMILES: O=C1C[C@@H](c2c[nH]c3cc(Cl)c(F)cc23)C(=O)N1
- IC50 [1]: > 50 µM

SMILES: O=C1C[C@@H](c2c[nH]c3ccc(F)cc23)C(=O)N1
- Drug metabolism [19]: Metabolite detected
- Drug metabolism [20]: Metabolite_Detected
- Drug metabolism [21]: Metabolite_Detected
- Drug metabolism [22]: Metabolite_Detected
- Drug metabolism [23]: Metabolite_Detected
- Drug metabolism [24]: Metabolite_Detected
- fraction unbound at 48 h [15]: 0.286

SMILES: O=C1CC(c2c[nH]c3ccc(Cl)cc23)C(=O)N1 (centres undefined)
- IC50 [1]: 0.83 µM

SMILES: O=C1C[C@H](c2c[nH]c3ccccc23)C(=O)N1
- IC50 [25]: > 10 µM
- efflux ratio [26]: 0.77
- Vd [27]: 1.2 L/kg
- IC50 [28]: > 10 µM
- fraction unbound [29]: 0.43
- IC50 [30]: > 10 µM
- Papp [31]: 28 ×10⁻⁶ cm/s
- IC50 [32]: > 10 µM
- IC50 [33]: > 10 µM
- fraction unbound [34]: 0.55
- clearance [35]: < 10 µL/min/mg
- half-life [36]: 58.2 min
- clearance [37]: < 10 µL/min/mg
- bioavailability [38]: 63%
- bioavailability [39]: 65%
- clearance [40]: 15.6 mL/min/kg
